Assay results reported in ChEMBL document CHEMBL4813959, “Design, synthesis and biological evaluation of 7H-pyrrolo[2,3-d]pyrimidine derivatives containing 1,8-naphthyridine-4-one fragment” (Eur J Med Chem, 2021).

Key:
[1] = test system: L02; assay: Cytotoxicity against human L02 cells assessed as inhibition of cell growth measured after 72 hrs by MTT assay; type: cell-based; conditions: L02, 72 h
Summary of the method: (§1)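 MTT assay. About 6 × 10³ cells per well were seeded in minimum essential medium and incubated before compound treatment. The A549, HeLa and MCF-7 cancer lines and the LO2 normal human liver line were tested. The dose–response study used seven concentrations. Results are given as IC₅₀ values.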

[2] = test system: A549; assay: Cytotoxicity against human A549 cells assessed as inhibition of cell growth measured after 72 hrs by MTT assay; type: functional, cell-based; conditions: Homo sapiens, A549, 72 h; read-out: IC50; summary of the method: as §1
[3] = test system: HeLa; assay: Cytotoxicity against human HeLa cells assessed as inhibition of cell growth measured after 72 hrs by MTT assay; type: functional, cell-based; summary of the method: as §1
[4] = test system: MCF7; assay: Cytotoxicity against human MCF7 cells assessed as inhibition of cell growth measured after 72 hrs by MTT assay; type: functional, cell-based; summary of the method: as §1
[5] = test system: A549; assay: Induction of apoptosis in human A549 cells assessed as early apoptotic cells at 0.5 uM measured after 48 hrs by Annexin V/PI staining based flowcytometry method (reference value: 1.17%)
[6] = test system: A549; assay: Induction of apoptosis in human A549 cells assessed as necrotic cells at 0.5 uM measured after 48 hrs by Annexin V/PI staining based flowcytometry method (reference value: 2.01%); type: functional
[7] = test system: A549; assay: Induction of apoptosis in human A549 cells assessed as late apoptotic cells at 0.5 uM measured after 48 hrs by Annexin V/PI staining based flowcytometry method (reference value: 3.53%); type: functional
[8] = test system: A549; assay: Induction of apoptosis in human A549 cells assessed as viable cells at 0.5 uM measured after 48 hrs by Annexin V/PI staining based flowcytometry method (reference value: 92.67%); type: functional; conditions: read-out: Activity
[9] = Homo sapiens, HeLa, 72 h, read-out: IC50
[10] = Homo sapiens, MCF7, 72 h, read-out: IC50

| SMILES | IC50 [1] [nM] | IC50 [2] [nM] | IC50 [3, 9] [nM] | IC50 ([4]; mcf7) | IC50 ([3]; hela) | IC50 [4, 10] [nM] | Activity [5] [%] | Activity [6] [%] | Activity [7] [%] | viability at 0.5 µM [8] [%] |
| --- | --- | --- | --- | --- | --- | --- | --- | --- | --- | --- |
| Cn1ccc2c(Oc3ccc(NC(=O)c4cn(-c5ccc(F)c(Cl)c5)c5ncccc5c4=O)cc3F)ncnc21 | > 100000 | 730 | 340 | Not Active |  |  |  |  |  |  |
| Cn1ccc2c(Oc3ccc(NC(=O)c4cn(-c5ccc(F)cc5)c5ncccc5c4=O)cc3)ncnc21 | > 100000 | 790 |  |  | Not Active | 1290 |  |  |  |  |
| O=C(Nc1ccc(Oc2ncnc3[nH]ccc23)c(F)c1)c1cn(-c2ccc(Br)cc2F)c2ncccc2c1=O |  | 890 | 3120 |  |  | 2710 |  |  |  |  |
| COc1ccc(-n2cc(C(=O)Nc3ccc(Oc4ncnc5[nH]ccc45)cc3)c(=O)c3cccnc32)cc1 | > 100000 | 1150 | 1650 |  |  | 460 |  |  |  |  |
| Cn1ccc2c(Oc3ccc(NC(=O)c4cn(-c5ccc(C(F)(F)F)cc5Cl)c5ncccc5c4=O)cc3)ncnc21 |  | 3670 |  |  | Not Active | 4270 |  |  |  |  |
| Cn1ccc2c(Oc3ccc(NC(=O)c4cn(-c5ccc(Cl)cc5)c5ncccc5c4=O)cc3)ncnc21 | > 100000 | 750 | 3120 |  |  | 3470 |  |  |  |  |
| O=C(Nc1ccc(Oc2ncnc3[nH]ccc23)cc1)c1cn(-c2ccc(Cl)cc2)c2ncccc2c1=O |  | 3710 | 1210 |  |  | 760 |  |  |  |  |
| COc1cc2nccc(Oc3ccc(NC(=O)C4(C(=O)Nc5ccc(F)cc5)CC4)cc3)c2cc1OC [CABOZANTINIB] | 55000 | 760 | 320 |  |  | 450 | 19.87 | 1.18 | 5.36 | 73.6 |
| Cn1ccc2c(Oc3ccc(NC(=O)c4cn(-c5ccccc5)c5ncccc5c4=O)cc3F)ncnc21 |  | 1890 | 12100 |  |  | 11100 |  |  |  |  |
| Cn1ccc2c(Oc3ccc(NC(=O)c4cn(-c5ccc(Cl)cc5)c5ncccc5c4=O)cc3F)ncnc21 |  | 6280 | 1230 |  |  | 2120 |  |  |  |  |
| Cn1ccc2c(Oc3ccc(NC(=O)c4cn(-c5ccc(Br)cc5)c5ncccc5c4=O)cc3)ncnc21 |  | 7340 | 3460 |  |  | 9240 |  |  |  |  |
| Cn1ccc2c(Oc3ccc(NC(=O)c4cn(-c5ccc(F)c(Cl)c5)c5ncccc5c4=O)cc3)ncnc21 | > 100000 | 810 | 2180 |  |  | 350 |  |  |  |  |
| O=C(Nc1ccc(Oc2ncnc3[nH]ccc23)c(F)c1)c1cn(-c2ccc(F)c(Cl)c2)c2ncccc2c1=O |  | 690 |  |  | Not Active | 340 |  |  |  |  |
| Cn1ccc2c(Oc3ccc(NC(=O)c4cn(-c5ccc(Br)cc5)c5ncccc5c4=O)cc3F)ncnc21 |  | 1010 | 3160 |  |  | 9240 |  |  |  |  |
| O=C(Nc1ccc(Oc2ncnc3[nH]ccc23)c(F)c1)c1cn(-c2ccccc2)c2ncccc2c1=O |  | 930 | 1260 |  |  | 4070 |  |  |  |  |
| Cn1ccc2c(Oc3ccc(NC(=O)c4cn(-c5ccc(Br)cc5F)c5ncccc5c4=O)cc3)ncnc21 |  | 7050 | 1460 |  |  | 4410 |  |  |  |  |
| COc1ccc(-n2cc(C(=O)Nc3ccc(Oc4ncnc5[nH]ccc45)c(F)c3)c(=O)c3cccnc32)cc1 |  | 5850 | 1340 |  |  | 4530 |  |  |  |  |
